From ChEMBL document CHEMBL1146258, “N6-Cycloalkyl-2-substituted adenosine derivatives as selective, high affinity adenosine A1 receptor agonists” (Bioorg Med Chem Lett, 2007)

Assays:
[1] = molecular target: T1, Adenosine receptor A2b (Homo sapiens, UniProt P29275); experiment: Displacement of [3H]ZM241385 from adenosine A2B receptor expressed in HEK cells; assay type: cell-based, HEK293
T1 sequence (P29275 whole entry): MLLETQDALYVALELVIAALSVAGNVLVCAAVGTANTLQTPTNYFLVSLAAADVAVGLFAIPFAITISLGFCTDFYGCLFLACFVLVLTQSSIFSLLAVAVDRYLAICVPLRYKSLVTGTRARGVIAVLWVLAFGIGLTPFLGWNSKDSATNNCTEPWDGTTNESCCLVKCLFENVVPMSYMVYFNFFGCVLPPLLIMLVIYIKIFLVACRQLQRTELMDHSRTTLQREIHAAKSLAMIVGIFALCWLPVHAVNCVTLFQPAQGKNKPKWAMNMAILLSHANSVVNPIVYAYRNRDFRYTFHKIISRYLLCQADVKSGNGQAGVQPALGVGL
How it was run: (§1)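 HEK cells expressing A2A or A2B receptor, [³H]-ZM241385 radioligand, run without GTP; Ki for the high-affinity (coupled) state. 95% confidence limits generally 15% of mean.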

[2] = molecular target: Adenosine receptor A2a (Homo sapiens, UniProt P29274); experiment: Displacement of [3H]ZM-241385 from A2A adenosine A2A receptor expressed in HEK cells; assay type: cell-based, HEK293; how it was run: as §1
Sequence of Adenosine receptor A2a (P29274 whole entry): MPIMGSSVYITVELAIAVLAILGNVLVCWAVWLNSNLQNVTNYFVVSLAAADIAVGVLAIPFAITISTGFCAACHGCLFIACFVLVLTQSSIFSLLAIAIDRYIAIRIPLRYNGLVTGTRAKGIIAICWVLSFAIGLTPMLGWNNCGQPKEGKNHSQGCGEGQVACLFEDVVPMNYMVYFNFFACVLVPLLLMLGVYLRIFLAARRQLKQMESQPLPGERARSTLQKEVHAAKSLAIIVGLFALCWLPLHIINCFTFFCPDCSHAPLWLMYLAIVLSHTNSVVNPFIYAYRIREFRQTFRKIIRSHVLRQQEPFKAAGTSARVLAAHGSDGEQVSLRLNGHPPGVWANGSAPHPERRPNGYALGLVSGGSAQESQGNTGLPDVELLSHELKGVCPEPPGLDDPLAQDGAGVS

[3] = molecular target: Adenosine receptors; A1 & A2a (Homo sapiens) (UniProt P30542+P29274); experiment: Selectivity for adenosine A1 receptor over adenosine A2A receptor; assay type: protein assay
[4] = molecular target: Adenosine receptors; A1 & A3 (Homo sapiens) (UniProt P30542+P0DMS8); experiment: Selectivity for adenosine A1 receptor over adenosine A3 receptor; assay type: protein assay
Sequence of Adenosine receptors; A1 & A3 (Homo sapiens) (P30542 whole entry, looked up, one chain of several): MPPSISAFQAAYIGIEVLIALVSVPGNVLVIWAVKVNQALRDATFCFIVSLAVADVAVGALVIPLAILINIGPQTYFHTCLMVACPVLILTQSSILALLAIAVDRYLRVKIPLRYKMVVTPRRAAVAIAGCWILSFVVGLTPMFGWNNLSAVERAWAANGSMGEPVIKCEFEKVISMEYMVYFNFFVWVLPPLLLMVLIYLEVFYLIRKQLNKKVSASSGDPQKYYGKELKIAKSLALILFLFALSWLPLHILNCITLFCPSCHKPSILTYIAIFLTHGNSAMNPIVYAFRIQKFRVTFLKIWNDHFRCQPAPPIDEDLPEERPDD
How it was run: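 Ratio of A3 Ki-High (CHO-A3 cells, [¹²⁵I]-AB-MECA, no GTP) to A1 Ki-Low (DDT membranes, [³H]-CPX, with GTPγS).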

[5] = molecular target: T2, Adenosine receptor A3 (Homo sapiens, UniProt P0DMS8); experiment: Displacement of [125I]ABMECA from adenosine A3 receptor expressed in CHO cells; assay type: cell-based
T2 sequence (P0DMS8 whole entry): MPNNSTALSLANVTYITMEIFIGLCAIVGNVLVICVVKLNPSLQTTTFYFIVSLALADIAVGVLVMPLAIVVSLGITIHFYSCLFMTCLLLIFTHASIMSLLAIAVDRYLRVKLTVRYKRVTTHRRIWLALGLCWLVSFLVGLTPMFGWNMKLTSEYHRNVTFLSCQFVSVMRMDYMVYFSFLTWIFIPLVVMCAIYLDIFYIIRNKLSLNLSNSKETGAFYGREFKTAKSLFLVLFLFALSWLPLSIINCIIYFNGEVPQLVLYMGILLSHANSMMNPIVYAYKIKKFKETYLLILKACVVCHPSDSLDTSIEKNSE

[6] = molecular target: Adenosine receptor A1 (Mesocricetus auratus); experiment: Displacement of [3H]CPX from adenosine A1 receptor in DDT membranes
[7] = molecular target: T3, Adenosine receptor A1 (Rattus norvegicus) (UniProt P25099); experiment: Agonist activity at adenosine A1 receptor in rat brain membrane assessed as stimulation of [35S]GTP-gamma-S binding relative to CPA; assay type: functional, cell membranes
T3 sequence (whole entry): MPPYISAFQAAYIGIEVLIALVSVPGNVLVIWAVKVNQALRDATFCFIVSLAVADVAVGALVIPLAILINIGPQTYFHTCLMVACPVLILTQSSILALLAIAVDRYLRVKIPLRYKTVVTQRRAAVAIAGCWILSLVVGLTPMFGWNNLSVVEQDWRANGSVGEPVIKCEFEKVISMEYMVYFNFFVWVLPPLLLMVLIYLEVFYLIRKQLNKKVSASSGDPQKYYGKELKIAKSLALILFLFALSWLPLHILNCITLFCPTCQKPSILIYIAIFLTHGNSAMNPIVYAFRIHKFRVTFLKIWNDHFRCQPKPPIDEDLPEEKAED
How it was run: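 Rat brain membranes; agonist-induced [³⁵S]GTPγS binding to G protein measured, with maximal stimulation by the full agonist CPA set as 100% and efficacy expressed relative to it.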

Structure (SMILES) | Ki [1] | Ki [2] | Ratio Ki [3] | Ratio Ki [4] | Ki [5] | Ki [6] | Intrinsic activity [7]
CCNc1nc(-n2cc(-c3ccc(OC)cc3)cn2)nc2c1ncn2[C@@H]1O[C@H](CO)[C@@H](O)[C@H]1O |  |  |  |  |  | 3.7 µM | 
CNC(=O)c1cnn(-c2nc(NC3CCCC3)c3ncn([C@@H]4O[C@H](CO)[C@@H](O)[C@H]4O)c3n2)c1 | > 6 µM | > 5 µM |  | 710 | 1.42 µM |  | 
CCNC(=O)c1cnn(-c2nc(NC3CCCC3)c3ncn([C@@H]4O[C@H](CO)[C@@H](O)[C@H]4O)c3n2)c1 | > 6 µM | > 5 µM |  | 20 | 0.02 µM |  | 
OC[C@H]1O[C@@H](n2cnc3c(NC4CCCC4)nc(-n4cccn4)nc32)[C@H](O)[C@@H]1O | > 6 µM | > 5 µM |  | 3 | 0.105 µM |  | 
CNC(=O)c1cnn(-c2nc(NC3CCCCC3)c3ncn([C@@H]4O[C@H](CO)[C@@H](O)[C@H]4O)c3n2)c1 | > 6 µM | > 5 µM |  | 19 | 0.158 µM |  | 
O=C(O)c1cnn(-c2nc(NC3CCCC3)c3ncn([C@@H]4O[C@H](CO)[C@@H](O)[C@H]4O)c3n2)c1 | > 6 µM | > 5 µM |  | 468 | 4.12 µM |  | 100%

Now from value to compound:

Ki [1] | Ki [2] | Ratio Ki [3] | Ratio Ki [4] | Ki [5] | Ki [6] | Intrinsic activity [7] | Structure (SMILES)
> 6 µM | > 5 µM | > 600 | 633 | 0.38 µM |  |  | NC(=O)c1cnn(-c2nc(NC3CCCC3)c3ncn([C@@H]4O[C@H](CO)[C@@H](O)[C@H]4O)c3n2)c1
> 6 µM | > 5 µM |  | 83 | 0.25 µM |  |  | CCOC(=O)c1cnn(-c2nc(NC34CCC(CC3)C4)c3ncn([C@@H]4O[C@H](CO)[C@@H](O)[C@H]4O)c3n2)c1
> 6 µM | > 5 µM |  | 21 | 0.019 µM |  |  | CCOC(=O)c1cnn(-c2nc(NC3CCCC3)c3ncn([C@@H]4O[C@H](CO)[C@@H](O)[C@H]4O)c3n2)c1
> 6 µM | > 5 µM |  | 3180 | 1.27 µM |  |  | OC[C@H]1O[C@@H](n2cnc3c(NC45CCC(CC4)C5)nc(-n4cccn4)nc32)[C@H](O)[C@@H]1O
> 6 µM | > 5 µM |  | > 5000 | > 5 µM |  |  | O=C(O)c1cnn(-c2nc(NC34CCC(CC3)C4)c3ncn([C@@H]4O[C@H](CO)[C@@H](O)[C@H]4O)c3n2)c1
> 6 µM | > 5 µM |  | 1 | 0.03 µM |  |  | CCOC(=O)c1cnn(-c2nc(NC3CCCCC3)c3ncn([C@@H]4O[C@H](CO)[C@@H](O)[C@H]4O)c3n2)c1
